One data set has as its system SK-N-SH. Put plainly: Antitumour activity against human SK-N-SH cells assessed as cell growth inhibition measured after 72 hrs by SRB assay. In kind it is functional, cell-based. In outline:
(§1)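 Exponentially growing cells trypsinized, seeded at 5 × 10^4 cells/mL in 96-well plates, cultured overnight, then exposed to compounds for 72 h. Cells fixed with 10% TCA 1 h, stained with SRB 15 min, dye dissolved in Tris-HCl, absorbance read; 50% growth-inhibitory concentration calculated.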

The test system of another data set is A549. Briefly: Antitumour activity against human A549 cells assessed as cell growth inhibition measured after 72 hrs by SRB assay. The format is functional, cell-based. To be noted: A549, 72 h. In outline:
as §1

Another data set deals with HEK293. Put plainly: Cytotoxicity against human HEK293 cells measured after 48 to 72 hrs by MTT assay. In kind it is cell-based. In outline: (§2)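 Cells seeded at 3 × 10^3 per well in 96-well plates, incubated overnight, then given fresh medium with a range of drug concentrations for 48 h or 72 h. MTT added (final 500 µg/mL) for 4 h, formazan dissolved in DMSO, absorbance at 570 nm; IC50 derived. Mean ± SD of 3 independent tests.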

Data set [1] in a line: Solubility of the compound in water. The format is physicochemical. The following applies: buffer.
For data set [2], the system named is MCF7. Briefly: Cytotoxicity against human MCF7 cells assessed as reduction in cell viability measured after 48 to 72 hrs by MTT assay. The format is cell-based. In outline: as §2
Data set [3] in a line: Toxicity in nude mouse xenografted with human MCF7 cells assessed as effect on heart morphological changes at 22.5 to 45 mg/kg/day, ip administered for 21 days by HE staining analysis. To be noted: in vivo, 504 h. The format is organism-based.
The nature of data set [4]: Hepatotoxicity in nude mouse xenografted with human MCF7 cells assessed as slight increase in serum alanine transaminase level at 22.5 to 45 mg/kg/day, ip administered for 21 days by biochemical automatic analyzer. The format is toxicity, organism-based. To be noted: in vivo, 504 h.
Data set [5] is described as follows: Hepatotoxicity in nude mouse xenografted with human MCF7 cells assessed as slight increase in serum aspartate transaminase level at 22.5 to 45 mg/kg/day, ip administered for 21 days by automatic biochemical analyzer. The format is toxicity, organism-based. The following applies: in vivo, 504 h.
Another data set concerns HUVEC. Put plainly: Cytotoxicity against HUVEC assessed as reduction in cell viability measured after 48 to 72 hrs by MTT assay. In kind it is cell-based. To be noted: human. In outline: as §2
The subject of a further data set is GES1. Briefly: Cytotoxicity against human GES-1 cells assessed as reduction in cell viability measured after 48 to 72 hrs by MTT assay. In kind it is cell-based. In outline:
as §2

A further data set relates to MGC-803. Put plainly: Cytotoxicity against human MGC803 cells assessed as reduction in cell viability measured after 48 to 72 hrs by MTT assay. In kind it is cell-based. In outline: as §2
The subject of data set [6] is MCF7. Put plainly: Inhibition of epithelial-mesenchymal transition in human MCF7 cells assessed as decrease in N-cadherin expression level at 2 to 10 uM after 48 hrs by Western blot analysis. The format is functional, cell-based. In outline:
(§3)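 MCF-7 cells in RPMI 1640 with 10% FBS, 37 °C, 5% CO2, exposed to no drug, 2 or 10 µM for 48 h. RIPA lysates, BCA quantitation, 8% SDS-PAGE, PVDF transfer, primary antibodies overnight 4 °C, secondary 2 h RT, ECL and densitometry for ZO-1, E-cadherin, N-cadherin, vimentin. Mean ± SD of 3 independent tests.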

The test system of data set [7] is MCF7. Briefly: Inhibition of epithelial-mesenchymal transition in human MCF7 cells assessed as decrease in vimentin expression level at 2 to 10 uM after 48 hrs by Western blot analysis. The format is functional, cell-based. In outline: as §3

The source made the active and inactive calls. The calls are words filed in the database; no cut-off is given here. Some results are limits rather than exact numbers.

For the molecule `COc1cc2c(cc1O)CC[C@@H]1[C@@H]2CC[C@]2(C)C(=O)/C(=C/c3ccc(Cl)cc3)C[C@@H]12`, the 50% inhibitory concentration (IC50) in the data set on SK-N-SH is 24.7 µM; in the data set with A549 it was 23.2 µM; in the data set with HEK293, more than 100 µM; in the data set with MCF7 [2] it was 77 µM. For the same molecule, the solubility entry in data set [1] was “Soluble”. Besides, the Activity entry was “Non-Toxic” in data set [3]; “Toxic” in data set [4]; “Toxic” in data set [5]; “Toxic” in the data set on HUVEC; “Toxic” in the data set on GES1; “Toxic” in the data set with MGC-803. Moreover, the inhibition result in the data set on MCF7 [6] and in the data set on MCF7 [7] was “Active” throughout.

The values are drawn from ChEMBL document CHEMBL4393712, “Discovery of chalcone-modified estradiol analogs as antitumour agents that Inhibit tumour angiogenesis and epithelial to mesenchymal transition” (Eur J Med Chem, 2019).
